pIC50: −log10 of the molar value.
Legend:
HCT-116 [1] = assay: Antiproliferative activity against human HCT116 cells assessed as reduction in cell viability after 48 hrs by MTT assay; type: functional, cell-based; settings: HCT-116, 48 h
A549 = assay: Antiproliferative activity against human A549 cells assessed as reduction in cell viability after 48 hrs by MTT assay; type: functional, cell-based; settings: A549, 48 h
Huh-7 = assay: Antiproliferative activity against human HuH7 cells assessed as reduction in cell viability after 48 hrs by MTT assay; type: functional, cell-based; settings: Huh-7, 48 h
HL-60 = assay: Antiproliferative activity against human HL60 cells assessed as reduction in cell viability after 48 hrs by MTT assay; type: functional, cell-based; settings: HL-60, 48 h
[2] = biological target: Phosphatidylinositol 4,5-bisphosphate 3-kinase catalytic subunit alpha isoform (Homo sapiens, UniProt P42336); assay: Inhibition of PI3Kalpha (unknown origin) using diC8-PI(4,5)P2 as substrate incubated for 3 hrs in presence of ATP by fluorescence polarization assay
Outline: (§1)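 Fluorescence polarization competition assay, 10 μL reactions at pH 7: 2.5 mM MgCl₂, 5 mM HEPES, ATP, 10 mM DTT, 50 ng PI3K isoform, diC8-PI(4,5)P2 substrate. After 3 h at room temperature, reactions were chelator-quenched. Phosphoinositide binding protein and fluorophore-labelled tracer were added, then 1 h dark equilibration and polarization read.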

[3] = biological target: Phosphatidylinositol 4,5-bisphosphate 3-kinase catalytic subunit beta isoform (Homo sapiens, UniProt P42338); assay: Inhibition of PI3Kbeta (unknown origin) using diC8-PI(4,5)P2 as substrate incubated for 3 hrs in presence of ATP by fluorescence polarization assay; outline: as §1
[4] = biological target: Phosphatidylinositol 4,5-bisphosphate 3-kinase catalytic subunit gamma isoform (Homo sapiens, UniProt P48736); assay: Inhibition of PI3Kgamma (unknown origin) using diC8-PI(4,5)P2 as substrate incubated for 3 hrs in presence of ATP by fluorescence polarization assay; outline: as §1
[5] = biological target: T1, Phosphatidylinositol 4,5-bisphosphate 3-kinase catalytic subunit delta isoform (Homo sapiens, UniProt O00329); assay: Inhibition of PI3Kdelta (unknown origin) using diC8-PI(4,5)P2 as substrate incubated for 3 hrs in presence of ATP by fluorescence polarization assay; outline: as §1
T1 sequence (O00329 whole entry): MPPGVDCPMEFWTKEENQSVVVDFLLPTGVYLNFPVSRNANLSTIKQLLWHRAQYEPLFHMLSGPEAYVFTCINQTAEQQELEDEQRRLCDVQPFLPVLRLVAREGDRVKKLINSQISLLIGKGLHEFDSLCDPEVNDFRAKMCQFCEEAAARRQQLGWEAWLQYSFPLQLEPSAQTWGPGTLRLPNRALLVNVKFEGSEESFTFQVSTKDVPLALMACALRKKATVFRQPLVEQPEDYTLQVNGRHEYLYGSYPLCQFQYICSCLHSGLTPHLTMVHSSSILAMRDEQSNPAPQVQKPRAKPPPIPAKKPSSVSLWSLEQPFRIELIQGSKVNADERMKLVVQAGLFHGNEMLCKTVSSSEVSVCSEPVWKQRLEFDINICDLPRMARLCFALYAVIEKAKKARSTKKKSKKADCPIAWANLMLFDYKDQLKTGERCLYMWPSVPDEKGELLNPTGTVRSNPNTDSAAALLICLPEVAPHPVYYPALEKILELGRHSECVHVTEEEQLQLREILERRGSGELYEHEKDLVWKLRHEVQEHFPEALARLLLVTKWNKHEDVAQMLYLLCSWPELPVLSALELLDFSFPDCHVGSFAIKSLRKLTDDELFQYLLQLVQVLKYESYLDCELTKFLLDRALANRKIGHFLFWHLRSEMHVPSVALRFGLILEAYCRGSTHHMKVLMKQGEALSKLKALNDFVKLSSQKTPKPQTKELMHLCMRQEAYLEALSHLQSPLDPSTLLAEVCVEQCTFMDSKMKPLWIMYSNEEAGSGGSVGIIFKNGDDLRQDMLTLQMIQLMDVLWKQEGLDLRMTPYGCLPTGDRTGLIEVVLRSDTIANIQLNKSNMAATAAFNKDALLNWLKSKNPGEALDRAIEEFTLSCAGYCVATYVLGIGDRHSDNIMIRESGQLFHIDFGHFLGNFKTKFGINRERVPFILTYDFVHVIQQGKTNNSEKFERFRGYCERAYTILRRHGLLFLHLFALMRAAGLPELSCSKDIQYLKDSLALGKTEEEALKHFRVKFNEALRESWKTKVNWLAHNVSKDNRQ

[6] = Cytotoxicity against human 293T cells; type: cell-based; settings: HEK-293T cells
[7] = biological target: Serine/threonine-protein kinase mTOR (Homo sapiens, UniProt P42345); assay: Inhibition of mTOR (unknown origin)
HCT-116 [8] = assay: Antitumour activity against human HCT116 cells xenografted in nude mouse assessed as tumour growth inhibition at 10 mg/kg, ig administered every 3 days for 3 weeks and measured after 3 weeks relative to control; type: functional; settings: HCT-116, po, read-out: TGI
Outline: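 HCT-116 cells (5 × 10^6 per animal) injected into right flank of nude mice; at ~100 mm³ tumours, randomized into groups of 6. Dosed 10 mg/kg in 5% CMC-Na intragastrically every three days for three weeks; vehicle control 5% CMC-Na. Body weight and tumour size recorded every three days, volume = 0.5 × length × width²; tumours excised and weighed at end. Mean ± SD.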

Phosphatidylinositol 4,5-bisphosphate 3-kinase catalytic subunit alpha isoform, sequence (P42336 whole entry, canonical isoform): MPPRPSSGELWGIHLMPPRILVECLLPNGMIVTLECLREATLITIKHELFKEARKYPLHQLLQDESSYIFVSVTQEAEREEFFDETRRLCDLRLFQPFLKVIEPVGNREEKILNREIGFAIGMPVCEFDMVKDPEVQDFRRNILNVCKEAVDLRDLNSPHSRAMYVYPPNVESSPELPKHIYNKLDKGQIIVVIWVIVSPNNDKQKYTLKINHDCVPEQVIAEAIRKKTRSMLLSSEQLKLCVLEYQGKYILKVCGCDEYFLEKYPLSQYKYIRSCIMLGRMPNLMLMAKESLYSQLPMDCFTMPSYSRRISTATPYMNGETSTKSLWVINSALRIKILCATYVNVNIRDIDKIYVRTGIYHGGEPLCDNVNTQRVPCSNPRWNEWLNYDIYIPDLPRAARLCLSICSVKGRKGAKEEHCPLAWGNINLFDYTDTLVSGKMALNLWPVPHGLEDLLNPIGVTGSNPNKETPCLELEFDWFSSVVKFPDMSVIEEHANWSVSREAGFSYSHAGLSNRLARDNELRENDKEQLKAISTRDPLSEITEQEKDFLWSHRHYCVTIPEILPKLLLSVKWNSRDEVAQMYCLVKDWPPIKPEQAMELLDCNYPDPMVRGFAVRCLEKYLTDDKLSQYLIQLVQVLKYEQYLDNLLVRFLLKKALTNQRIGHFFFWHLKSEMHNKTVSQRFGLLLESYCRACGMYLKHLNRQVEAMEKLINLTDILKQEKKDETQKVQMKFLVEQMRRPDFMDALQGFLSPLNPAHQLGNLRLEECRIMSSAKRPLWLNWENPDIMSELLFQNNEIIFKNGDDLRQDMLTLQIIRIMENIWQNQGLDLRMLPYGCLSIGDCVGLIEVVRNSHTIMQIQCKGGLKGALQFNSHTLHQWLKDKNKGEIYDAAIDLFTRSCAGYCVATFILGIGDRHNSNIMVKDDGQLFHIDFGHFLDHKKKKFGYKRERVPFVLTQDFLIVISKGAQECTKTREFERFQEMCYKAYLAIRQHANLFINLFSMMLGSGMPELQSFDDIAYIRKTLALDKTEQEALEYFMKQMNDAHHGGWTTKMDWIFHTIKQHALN
Phosphatidylinositol 4,5-bisphosphate 3-kinase catalytic subunit gamma isoform, sequence (P48736 whole entry, canonical isoform): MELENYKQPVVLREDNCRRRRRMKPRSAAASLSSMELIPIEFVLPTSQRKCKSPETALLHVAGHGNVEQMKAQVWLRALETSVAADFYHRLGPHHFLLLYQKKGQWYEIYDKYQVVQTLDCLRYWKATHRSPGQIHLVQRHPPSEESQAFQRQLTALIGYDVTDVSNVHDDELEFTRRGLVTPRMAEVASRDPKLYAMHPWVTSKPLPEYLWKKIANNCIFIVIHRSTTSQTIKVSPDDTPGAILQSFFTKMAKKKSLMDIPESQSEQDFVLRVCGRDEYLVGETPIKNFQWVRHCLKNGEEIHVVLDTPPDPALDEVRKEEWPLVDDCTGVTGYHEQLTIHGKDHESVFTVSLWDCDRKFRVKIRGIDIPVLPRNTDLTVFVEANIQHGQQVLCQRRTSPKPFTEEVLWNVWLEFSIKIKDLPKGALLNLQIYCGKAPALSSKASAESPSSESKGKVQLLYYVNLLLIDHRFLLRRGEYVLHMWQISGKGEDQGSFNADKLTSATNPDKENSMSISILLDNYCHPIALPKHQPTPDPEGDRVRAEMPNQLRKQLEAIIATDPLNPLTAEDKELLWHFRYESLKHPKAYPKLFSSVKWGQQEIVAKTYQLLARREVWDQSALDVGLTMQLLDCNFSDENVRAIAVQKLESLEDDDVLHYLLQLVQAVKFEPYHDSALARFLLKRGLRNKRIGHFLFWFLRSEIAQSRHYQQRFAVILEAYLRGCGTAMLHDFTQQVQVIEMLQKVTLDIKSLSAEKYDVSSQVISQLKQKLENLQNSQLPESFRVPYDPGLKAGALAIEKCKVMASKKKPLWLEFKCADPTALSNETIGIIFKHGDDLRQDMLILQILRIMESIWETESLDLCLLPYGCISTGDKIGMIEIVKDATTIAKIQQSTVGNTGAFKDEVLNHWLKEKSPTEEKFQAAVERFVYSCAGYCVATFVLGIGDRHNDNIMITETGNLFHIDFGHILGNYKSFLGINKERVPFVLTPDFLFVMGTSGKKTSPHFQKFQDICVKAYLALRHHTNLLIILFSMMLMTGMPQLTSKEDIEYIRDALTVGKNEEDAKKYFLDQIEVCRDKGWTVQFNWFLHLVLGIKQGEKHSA
Phosphatidylinositol 4,5-bisphosphate 3-kinase catalytic subunit beta isoform, sequence (P42338 whole entry, canonical isoform): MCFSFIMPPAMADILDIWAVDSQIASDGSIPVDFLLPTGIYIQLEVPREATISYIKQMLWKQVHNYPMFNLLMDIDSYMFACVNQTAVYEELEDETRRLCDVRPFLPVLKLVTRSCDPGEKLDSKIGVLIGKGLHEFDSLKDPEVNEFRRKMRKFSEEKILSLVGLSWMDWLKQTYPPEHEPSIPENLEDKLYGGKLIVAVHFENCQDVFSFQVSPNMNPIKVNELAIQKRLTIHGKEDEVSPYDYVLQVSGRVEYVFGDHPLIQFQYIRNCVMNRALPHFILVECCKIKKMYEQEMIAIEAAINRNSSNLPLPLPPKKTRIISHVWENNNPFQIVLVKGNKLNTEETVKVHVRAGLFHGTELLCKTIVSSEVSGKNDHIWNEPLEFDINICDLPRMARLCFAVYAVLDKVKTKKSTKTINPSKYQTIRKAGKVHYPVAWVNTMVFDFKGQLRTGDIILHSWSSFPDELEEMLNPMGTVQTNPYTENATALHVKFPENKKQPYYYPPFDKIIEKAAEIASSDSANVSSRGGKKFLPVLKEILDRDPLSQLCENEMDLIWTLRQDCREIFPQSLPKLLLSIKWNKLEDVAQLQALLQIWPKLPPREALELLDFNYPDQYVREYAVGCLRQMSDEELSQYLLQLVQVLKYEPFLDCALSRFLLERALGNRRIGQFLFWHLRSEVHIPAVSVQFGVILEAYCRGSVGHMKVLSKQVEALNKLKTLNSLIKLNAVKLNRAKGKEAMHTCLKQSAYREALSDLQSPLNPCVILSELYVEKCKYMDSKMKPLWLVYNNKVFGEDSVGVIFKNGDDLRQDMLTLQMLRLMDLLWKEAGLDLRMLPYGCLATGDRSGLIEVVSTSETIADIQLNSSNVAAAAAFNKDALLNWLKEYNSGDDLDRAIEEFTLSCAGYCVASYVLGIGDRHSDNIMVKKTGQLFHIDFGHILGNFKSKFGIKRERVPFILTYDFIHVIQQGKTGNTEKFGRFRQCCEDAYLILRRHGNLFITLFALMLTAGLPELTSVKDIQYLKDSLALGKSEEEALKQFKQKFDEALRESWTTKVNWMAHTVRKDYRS

Row | Compound | pIC50 (HCT-116 [1]) | pIC50 (A549) | pIC50 (Huh-7) | pIC50 (HL-60) | pIC50 [2] | pIC50 [3] | pIC50 [4] | pIC50 [5] | pIC50 [7] | CC50 [6] | inhibition in vivo at 10 mg/kg (HCT-116 [8])
1 | O=c1oc2ccccc2c2nn(CN3CCN(S(=O)(=O)CCCCl)CC3)cc12 | 4.42 | 4.28 | 4.31 | 4.26 | – | – | – | – | – | – | –
2 | COc1ccc(S(=O)(=O)N2CCN(Cn3cc4c(=O)oc5ccccc5c4n3)CC2)cc1 | 4.92 | 4.56 | 4.47 | 4.61 | – | – | – | – | – | – | –
3 | CCCS(=O)(=O)N1CCN(Cn2cc3c(=O)oc4ccccc4c3n2)CC1 | 4.24 | 4.10 | 4.06 | 4.05 | – | – | – | – | – | – | –
4 | CCCCS(=O)(=O)N1CCN(Cn2cc3c(=O)oc4ccccc4c3n2)CC1 | 4.06 | < 4.00 | < 4.00 | < 4.00 | – | – | – | – | – | – | –
5 | O=c1oc2ccccc2c2nn(CN3CCN(S(=O)(=O)c4ccccc4[N+](=O)[O-])CC3)cc12 | 5.31 | 5.12 | 5.10 | 5.08 | < 5.00 | 5.04 | 5.07 | 5.21 | 5.08 | 372 µM | –
6 | O=c1oc2ccccc2c2nn(CN3CCN(S(=O)(=O)CCCl)CC3)cc12 | 4.34 | 4.16 | 4.20 | 4.10 | – | – | – | – | – | – | –
7 | CS(=O)(=O)N1CCN(Cn2cc3c(=O)oc4ccccc4c3n2)CC1 | < 4.00 | < 4.00 | 4.01 | < 4.00 | – | – | – | – | – | – | –
8 | O=c1cc(N2CCOCC2)oc2c(-c3ccccc3)cccc12 [LY-294002] | – | – | – | – | – | – | – | – | < 5.00 | – | 35.2%
9 | O=c1oc2ccccc2c2nn(CN3CCN(S(=O)(=O)C4CC4)CC3)cc12 | 4.16 | 4.09 | 4.10 | 4.15 | – | – | – | – | – | – | –
10 | O=c1oc2ccccc2c2nn(CN3CCN(S(=O)(=O)c4ccccc4)CC3)cc12 | 5.12 | 4.86 | 4.95 | 4.66 | – | – | – | – | – | – | –
11 | Cc1ccc(S(=O)(=O)N2CCN(Cn3cc4c(=O)oc5ccccc5c4n3)CC2)cc1 | 4.96 | 4.67 | 4.54 | 4.77 | – | – | – | – | – | – | –
12 | O=c1oc2ccccc2c2nn(CN3CCN(S(=O)(=O)c4ccc(Br)cc4)CC3)cc12 | 5.72 | 5.51 | 5.29 | 5.32 | 5.08 | 5.01 | < 5.00 | 5.03 | < 5.00 | 387 µM | –
13 | O=c1oc2ccccc2c2nn(CN3CCN(S(=O)(=O)C(F)(F)F)CC3)cc12 | < 4.00 | < 4.00 | < 4.00 | < 4.00 | – | – | – | – | – | – | –
14 | CCS(=O)(=O)N1CCN(Cn2cc3c(=O)oc4ccccc4c3n2)CC1 | < 4.00 | < 4.00 | < 4.00 | < 4.00 | – | – | – | – | – | – | –
15 | O=c1oc2ccccc2c2nn(CN3CCN(S(=O)(=O)c4ccc(F)cc4)CC3)cc12 | 5.61 | 5.29 | 5.19 | 5.20 | 5.05 | < 5.00 | 5.12 | 5.01 | 5.04 | 298 µM | –

Second part, led by results:

Row | pIC50 (HCT-116 [1]) | pIC50 (A549) | pIC50 (Huh-7) | pIC50 (HL-60) | pIC50 [2] | pIC50 [3] | pIC50 [4] | pIC50 [5] | pIC50 [7] | Compound | CC50 [6] | inhibition in vivo at 10 mg/kg (HCT-116 [8])
16 | 7.05 | 6.96 | 6.52 | 6.96 | 6.92 | 6.39 | 6.85 | 6.64 | 5.13 | Cc1cc(C)c(S(=O)(=O)N2CCN(Cn3cc4c(=O)oc5ccccc5c4n3)CC2)c(C)c1 | 354 µM | –
17 | 6.33 | 6.13 | 6.05 | 6.08 | 6.02 | 5.58 | 5.88 | 6.12 | < 5.00 | CC(C)(C)c1ccc(S(=O)(=O)N2CCN(Cn3cc4c(=O)oc5ccccc5c4n3)CC2)cc1 | 231 µM | –
18 | 7.10 | 7.05 | 6.85 | 7.05 | 7.38 | 6.68 | 6.96 | 6.38 | < 5.00 | CC(C)c1cc(C(C)C)c(S(=O)(=O)N2CCN(Cn3cc4c(=O)oc5ccccc5c4n3)CC2)c(C(C)C)c1 | 332 µM | –
19 | 6.62 | 6.42 | 6.28 | 6.04 | – | – | – | – | – | Cn1c(=O)n(-c2ccc(C(C)(C)C#N)cc2)c2c3cc(-c4cnc5ccccc5c4)ccc3ncc21 [DACTOLISIB] | – | –
20 | 6.08 | 5.94 | 5.63 | 5.96 | 5.42 | 5.24 | 5.64 | 5.12 | 5.09 | O=c1oc2ccccc2c2nn(CN3CCN(S(=O)(=O)c4ccc(C(F)(F)F)cc4)CC3)cc12 | 335 µM | –
21 | 6.09 | 5.92 | 5.79 | 6.19 | 5.81 | 5.66 | 5.58 | 5.33 | < 5.00 | O=c1oc2ccccc2c2nn(CN3CCN(S(=O)(=O)c4ccc(Cl)cc4)CC3)cc12 | 278 µM | –
22 | 5.89 | 5.44 | 5.44 | 5.70 | 5.21 | < 5.00 | 5.03 | < 5.00 | < 5.00 | O=c1oc2ccccc2c2nn(CN3CCN(S(=O)(=O)c4cccc([N+](=O)[O-])c4)CC3)cc12 | 412 µM | –
23 | 6.04 | 5.68 | 5.55 | 5.57 | 5.58 | 5.38 | 5.40 | 5.26 | < 5.00 | O=c1oc2ccccc2c2nn(CN3CCN(S(=O)(=O)c4ccc([N+](=O)[O-])cc4)CC3)cc12 | 347 µM | –
24 | 6.89 | 6.32 | 6.18 | 6.66 | 6.52 | 6.07 | 6.09 | 5.85 | < 5.00 | Cc1ccc(C)c(S(=O)(=O)N2CCN(Cn3cc4c(=O)oc5ccccc5c4n3)CC2)c1 | 397 µM | –

From ChEMBL document CHEMBL4359902, “Development of novel chromeno[4,3-c]pyrazol-4(2H)-one derivates bearing sulfonylpiperazine as antitumor inhibitors targeting PI3Kα” (Eur J Med Chem, 2019)
